The list is not random: actives were taken first. Their share in the collection is about 3.1%.
KCNK9 inh: KCNK9 potassium channel inhibitors, primary screen, HEK293 cells, thallium flux; 310,000 compounds, 1.2% hits; B-score at 10 µM; AID 488922, 2010; FluxOR thallium flux fluorescence; hits give low values;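 active = ratio B-score over 3 SD below the library mean, with starting fluorescence within 5 SD of its mean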;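 also: negative B-score means less thallium flux so channel inhibition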
KCNQ1 block: inhibitors of human KCNQ1 channel, primary screen, cell-based, thallium flux, high-throughput. CHO-K1 KCNQ1, FluxOR thallium flux fluorescence; hits give high values. B-score at 10 µM. AID 2642, 2010. 310,000 compounds, 1.3% hits;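 active = compounds whose thallium flux B-score, printed positive for inhibition, exceeds three library SD while starting fluorescence stays within three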;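 also: channel opened by potassium depolarization with thallium stimulus after 20 min compound exposure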
Target sequence (P51787 whole entry, looked up): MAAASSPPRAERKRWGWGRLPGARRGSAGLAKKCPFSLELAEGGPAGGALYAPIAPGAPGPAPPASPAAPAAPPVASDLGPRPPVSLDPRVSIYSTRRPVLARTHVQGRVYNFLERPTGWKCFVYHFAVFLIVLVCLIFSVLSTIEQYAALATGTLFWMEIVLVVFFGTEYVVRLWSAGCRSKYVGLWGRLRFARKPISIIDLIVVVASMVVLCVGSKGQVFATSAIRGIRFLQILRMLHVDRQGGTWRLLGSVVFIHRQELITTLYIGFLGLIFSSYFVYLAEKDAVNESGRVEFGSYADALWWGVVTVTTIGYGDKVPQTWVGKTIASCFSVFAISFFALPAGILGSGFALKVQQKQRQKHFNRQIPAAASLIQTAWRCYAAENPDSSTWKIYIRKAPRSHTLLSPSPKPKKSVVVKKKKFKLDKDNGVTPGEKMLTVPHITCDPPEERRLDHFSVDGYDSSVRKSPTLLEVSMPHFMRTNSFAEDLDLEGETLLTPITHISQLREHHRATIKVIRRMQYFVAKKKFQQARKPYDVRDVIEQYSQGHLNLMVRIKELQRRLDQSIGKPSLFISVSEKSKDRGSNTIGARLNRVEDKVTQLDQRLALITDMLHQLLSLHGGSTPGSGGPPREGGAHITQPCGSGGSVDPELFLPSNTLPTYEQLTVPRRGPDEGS
KCNK3 inh: human KCNK3 channel inhibitors, primary screen, CHO cells, FluxOR thallium flux, B-score. Potassium channel subfamily K member 3 (Homo sapiens), O14649. FluxOR fluorescence; hits give low values. B-score at 10 µM. 340,000 compounds, 0.84% hits. AID 602410, 2012;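 active = B-score under library mean minus 4 SD, starting fluorescence ratio at most library mean plus 5 SD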;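 also: more negative B-score means stronger inhibition of thallium flux through KCNK3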
hERG protect: hERG rescue from dofetilide block, primary screen, cell-based, CHO-hERG, FluxOR thallium flux, dofetilide IC70; AID 1511, 2009; Voltage-gated inwardly rectifying potassium channel KCNH2 (Homo sapiens), Q12809; dofetilide IC70 present; activation (rescue from dofetilide block), less the hit threshold, % at 10 µM; 310,000 compounds, 0.51% hits;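 active = activation above the mean of controls blocked by dofetilide plus 5 SD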;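 also: thallium influx through hERG after potassium depolarization seen as dye fluorescence rise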
KCNQ1 act: potentiators or activators of KCNQ1 channel, primary screen, cell-based, thallium flux, high-throughput. CHO-K1 KCNQ1, thallium flux FluxOR fluorescence; hits give high values. B-score at 10 µM. 310,000 compounds, 0.35% hits;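 active = fluorescence ratio B-score, a plate-corrected score, at least three library SD, with initial intensity B-score within 5 SD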
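Assay system: CHO-K1 cells stably expressing KCNQ1; Medium: assay buffer with matched DMSO; Also added: K+/Tl+ depolarizing stimulus; Dosing: single dose; Timing: dye 90 min, compound 20 min, room temperature; Measured by: kinetic FluxOR thallium fluorescence, 10-s 1-Hz baseline, 110-s post-stimulus read; Read-out: peak-minus-minimum fluorescence over initial fluorescence, negative-control normalized, B-scored.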
KCNK9 block conf: KCNK9 potassium channel inhibitors, confirmation, HEK293 cells, thallium flux, duplicate; shares compounds with KCNK9 inh; FluxOR thallium flux fluorescence; inhibition, % at 10 µM; 4,900 compounds, 43% hits; AID 492992, 2010;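 active = thallium signal inhibited by more than 5 SD of the compound-free buffer control wells, on both duplicate plates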
Kir21 sel: mouse Kir2.1 channel inhibition, confirmation, selectivity assay for KCNK9 modulator project, cell-based, HEK293, thallium flux | shares compounds with KCNK9 inh | Kir2.1 cells, FluxOR thallium flux fluorescence | inhibition, % at 10 µM | 4,900 compounds, 4% hits;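 active = thallium signal drop more than 5 SD beyond the mean of the no-compound control wells, seen in both duplicate plates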;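 also: signal is fluorescence rise after thallium addition divided by baseline fluorescence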
KCNK9 uninduced: thallium flux in non-induced HEK293 cells, confirmation, counter-screen for KCNK9 inhibitor project, cell-based, second counter screen, non-induced KCNK9-HEK293; 4,900 compounds, 40% hits; AID 492997, 2010; inhibition, % at 10 µM; FluxOR thallium flux; shares compounds with KCNK9 inh;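 active = thallium signal drop beyond 5 SD of the untreated control mean, on both duplicate plates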
A number is an active result; - = inactive; . = not tested or not shown.

SMILES	KCNK9 inh	KCNQ1 block	KCNK3 inh	hERG protect	KCNQ1 act	KCNK9 block conf	Kir21 sel	KCNK9 uninduced
COc1ccccc1N1CCN(Cc2ccc(-c3ccccc3[N+](=O)[O-])o2)CC1	-	-	-	-	-	-	-	-
CCN1CCN(CC(=O)n2c3c(c4ccccc42)CC(C)CC3)CC1 (centres undefined)	-	-	-	-	-	.	.	.
O=C1NC[C@@H](c2ccccc2)OC(=O)[C@@H](Cc2ccc(F)cc2)CC/C=C/C[C@@H]1CC(=O)N(CCO)Cc1ccccc1	.	.	-	.	.	.	.	.
CC(=O)Nc1sc(NC(=O)c2ccco2)nc1-c1cccs1	-	-	-	-	-	.	.	.
O=C(CN1C(=O)S/C(=C\c2cc(Cl)c(O)c(Cl)c2)C1=O)Nc1ccccc1	-	-	-	12	-	-	-	-
COC(=O)CSc1nc2c(c(-c3ccc(C)o3)c1C#N)CCCC2	-	-	-	-	-	.	.	.
COc1ccc(-c2[nH]ncc2[C@@H]2C[C@H]3CN(Cc4ccccc4C)C(=O)[C@]34CCCN24)cc1	-	-	-	-	-	-	-	-
CSCCC(NS(=O)(=O)c1ccccc1F)C(=O)NCc1ccncc1 (centres undefined)	-	-	-	-	-	.	.	.
COc1ccc(CC(C)N2CCN(c3cccc(C(F)(F)F)c3)CC2)cc1OC (centres undefined)	-	-	-	-	-	-	-	-
CS(=O)(=O)Nc1ccc(C2=NN(S(=O)(=O)c3ccc(F)cc3)C(c3ccco3)C2)cc1 (centres undefined)	-10.4	-	-	-	-	38.0%	-	-
COc1ccc(C(CCNC(C)c2ccccc2)C(C)C)cc1 (centres undefined)	-	-	-	-	-	.	.	.
O=C(c1ccc(Cl)cc1)C1CCCN(C(=O)/C=C/c2ccccn2)C1 (centres undefined)	-	-	-	-	-	-	-	-
Cc1ccc(C)c(OCC(O)CN2CCN(CCN3C(=O)c4cccc5cccc(c45)C3=O)CC2)c1 (centres undefined)	-	-	-	-	-	-	-	-
Cc1ccc(S(=O)(=O)N2CCN(C3CC(=O)N(CCc4ccccc4)C3=O)CC2)cc1C (centres undefined)	-	-	-	-	-	-	-	-
CC/C(=N\N=C1\SC(C)C(=O)N1Cc1ccco1)c1ccccc1 (centres undefined)	-	-	-	-	-	-	-	26%
COC(=O)c1ccc(COc2ccccc2/C=C(\C#N)C(=O)Nc2c(C)cccc2C)cc1	-13.2	-	-	-	-	76.0%	-	34.0%
CCOC(=O)c1c(C)[nH]c(C(=O)OCC(=O)Nc2ccccc2)c1C	.	.	-	.	.	.	.	.
CN(C)CCOc1cc(Cl)cc(Cl)c1	-	-	-	-	-	.	.	.
CCOc1ccccc1N1CCN(C(=O)c2cc3c(C)cc(C)cc3[nH]2)CC1	-8.3	-	-	-	-	-	-	-
N#Cc1ccccc1OCC(=O)NCCNC(=O)COc1ccccc1C#N	-	-	-	-	-	.	.	.
Cc1ccc(N(CC(=O)NCCSc2ccccn2)S(=O)(=O)c2ccc(F)cc2)cc1	-	-	-	-	-	.	.	.
COC(=O)c1sc(-c2ccc(C(C)(C)C)cc2)cc1NC(=O)CSCC(=O)O	-	-	-	-	-	-	-	-
O=S(=O)(c1ccc(Cl)cc1)N1CCN=C1SCc1cccc(Cl)c1	-	-	-	-	-	.	.	.
O=S(=O)(c1cccc2cccnc12)N1CCN(c2ccccc2)CC1	-	-	-	-	-	.	.	.

High-throughput results deposited in PubChem BioAssay by Johns Hopkins Ion Channel Center.
